Each structure is given as a SMILES string.

As a reminder, the IC50 is the midpoint of a concentration-inhibition curve. As usually defined, the inhibition is the share of the control response that was lost under treatment. A lower inhibition goes with little suppression. As a reminder, the AUC(0-t) is exposure summed from dosing to a finite time, without extrapolation to infinity. Lower therefore signals low exposure. Broadly, the MRT is the average time that molecules of a dose stay in the body.

Series [1] addresses Voltage-dependent T-type calcium channel subunit alpha-1G (Homo sapiens, UniProt O43497). Description: Inhibition of Cav3.1 alpha1G (unknown origin) expressed in HEK293 cells by whole-cell patch clamp method. Type of series: cell-based. The essentials: (§1)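 Whole-cell patch clamp on HEK293 cells expressing Cav3.1 or Cav3.2. T-type currents evoked every 15 s by a 50-ms step from −100 mV to −30 mV. External solution (mM): 140 NaCl, 2 CaCl₂, 10 HEPES, 10 glucose, pH 7.4.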

Series [2] addresses Voltage-dependent T-type calcium channel subunit alpha-1H (Homo sapiens, UniProt O95180). Description: Inhibition of Cav3.2 alpha1H (unknown origin) expressed in HEK293 cells by whole-cell patch clamp method. Type of series: cell-based. The essentials:
as §1

The next series is filed under the species Homo sapiens. Description: Inhibition of N-type Ca2+ channel (unknown origin) at 10 uM by whole-cell patch clamp method relative to control. For orientation: The patch-clamp technique gives a direct electrical read-out from membranes.
Series [3] deals with Voltage-gated inwardly rectifying potassium channel KCNH2 (Homo sapiens, UniProt Q12809). Description: Inhibition of human ERG expressed in CHOK1 cells by whole-cell patch clamp method. Format: cell-based, CHO-K1.
Another series addresses CYP3A4 (Homo sapiens, UniProt P08684). The series is described as follows: Inhibition of human CYP3A4 assessed as remaining activity at 10 uM using vivid CYP450 substrate measured after 15 mins by fluorescence assay relative to ketoconazole. Type of series: ADME. To be noted: probe vivid CYP450 substrate, read-out: Activity. The method in brief:
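Vivid fluorescence CYP assay: test compound at […] in water, mixed with BACULOSOMES master pre-mix and regeneration system, preincubated 15 min at 37 °C. Reaction started with Vivid substrate and NADPH. Remaining activity read by fluorescence as % of control, triplicate, mean ± SD. Isoform-specific reference inhibitors: α-naphthoflavone (1A2), sulfaphenazole (2C9), quinidine (2D6), ketoconazole (3A4).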

Series [4] deals with Rattus norvegicus. Description: Antineuropathic pain activity in rat spinal nerve ligation model assessed as effect on mechanical allodynia by measuring frequency of paw withdrawal at 100 mg/kg, po measured at 1 hr relative to control. Type of series: functional. The method in brief:
(§2)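 Spinal nerve ligation rats tested 2 weeks after nerve surgery, 100 mg/kg oral, n = 4 per group. Behaviour re-tested at 1, 3 and 5 h after dosing. Mechanical allodynia: von Frey filament applied five times, every 3–4 s, to the hind paw on a wire mesh floor. Cold allodynia: acetone applied to the plantar hind paw on a metal mesh floor.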

The test system of series [5] is Rattus norvegicus. The series is described as follows: Antineuropathic pain activity in rat spinal nerve ligation model assessed as effect on cold allodynia by measuring frequency of paw withdrawal at 100 mg/kg, po measured at 1 hr relative to gabapentin. Type of series: functional. The method in brief: as §2
Series [6] can be described thus: AUClast in Sprague-Dawley rat at 10 mg/kg, po. Type of series: ADME, organism-based. Also noted: dose 10 mg/kg, route oral, time 0 - last. To be noted: in vivo.
Series [7] is described as follows: Terminal half life in Sprague-Dawley rat at 10 mg/kg, iv. Type of series: ADME, organism-based. To be noted: in vivo, read-out: beta t1/2.
Series [8] is described as follows: Mean residence time in Sprague-Dawley rat at 10 mg/kg, iv. To be noted: in vivo. Type of series: ADME, organism-based.
The nature of series [9]: Ratio of drug level in brain to plasma in Sprague-Dawley rat at 10 mg/kg, po at 2 hrs post dose. Type of series: ADME, organism-based. Particulars: read-out: BPR.
Series [10] is described as follows: Apparent volume of distribution at steady state in Sprague-Dawley rat at 10 mg/kg, iv. Format: ADME, organism-based. To be noted: in vivo, read-out: Vdss(app).
Series [11] in a line: Drug uptake in Sprague-Dawley rat brain at 10 mg/kg, iv at 2 hrs post dose. Particulars: read-out: Drug uptake. Type of series: ADME, organism-based.
A short description of series [12]: Drug excretion in Sprague-Dawley rat at 10 mg/kg, po. Type of series: ADME, organism-based. To be noted: in vivo, read-out: Drug excretion.
The test system of series [13] is Rattus norvegicus. Description: Antineuropathic pain activity in rat spinal nerve ligation model assessed as effect on mechanical allodynia by measuring frequency of paw withdrawal at 100 mg/kg, po measured at 3 hrs relative to gabapentin. Format: functional. The method in brief: as §2
Series [14] has as its system Rattus norvegicus. Description: Antineuropathic pain activity in rat spinal nerve ligation model assessed as effect on cold allodynia by measuring frequency of paw withdrawal at 100 mg/kg, po measured at 5 hrs relative to control. Type of series: functional. The method in brief:
as §2

Series [15] relates to Rattus norvegicus. Description: Antineuropathic pain activity in rat spinal nerve ligation model assessed as effect on cold allodynia by measuring frequency of paw withdrawal at 100 mg/kg, po measured at 3 hrs relative to gabapentin. Type of series: functional. The essentials:
as §2

Chain of Voltage-gated inwardly rectifying potassium channel KCNH2 (Q12809 whole entry): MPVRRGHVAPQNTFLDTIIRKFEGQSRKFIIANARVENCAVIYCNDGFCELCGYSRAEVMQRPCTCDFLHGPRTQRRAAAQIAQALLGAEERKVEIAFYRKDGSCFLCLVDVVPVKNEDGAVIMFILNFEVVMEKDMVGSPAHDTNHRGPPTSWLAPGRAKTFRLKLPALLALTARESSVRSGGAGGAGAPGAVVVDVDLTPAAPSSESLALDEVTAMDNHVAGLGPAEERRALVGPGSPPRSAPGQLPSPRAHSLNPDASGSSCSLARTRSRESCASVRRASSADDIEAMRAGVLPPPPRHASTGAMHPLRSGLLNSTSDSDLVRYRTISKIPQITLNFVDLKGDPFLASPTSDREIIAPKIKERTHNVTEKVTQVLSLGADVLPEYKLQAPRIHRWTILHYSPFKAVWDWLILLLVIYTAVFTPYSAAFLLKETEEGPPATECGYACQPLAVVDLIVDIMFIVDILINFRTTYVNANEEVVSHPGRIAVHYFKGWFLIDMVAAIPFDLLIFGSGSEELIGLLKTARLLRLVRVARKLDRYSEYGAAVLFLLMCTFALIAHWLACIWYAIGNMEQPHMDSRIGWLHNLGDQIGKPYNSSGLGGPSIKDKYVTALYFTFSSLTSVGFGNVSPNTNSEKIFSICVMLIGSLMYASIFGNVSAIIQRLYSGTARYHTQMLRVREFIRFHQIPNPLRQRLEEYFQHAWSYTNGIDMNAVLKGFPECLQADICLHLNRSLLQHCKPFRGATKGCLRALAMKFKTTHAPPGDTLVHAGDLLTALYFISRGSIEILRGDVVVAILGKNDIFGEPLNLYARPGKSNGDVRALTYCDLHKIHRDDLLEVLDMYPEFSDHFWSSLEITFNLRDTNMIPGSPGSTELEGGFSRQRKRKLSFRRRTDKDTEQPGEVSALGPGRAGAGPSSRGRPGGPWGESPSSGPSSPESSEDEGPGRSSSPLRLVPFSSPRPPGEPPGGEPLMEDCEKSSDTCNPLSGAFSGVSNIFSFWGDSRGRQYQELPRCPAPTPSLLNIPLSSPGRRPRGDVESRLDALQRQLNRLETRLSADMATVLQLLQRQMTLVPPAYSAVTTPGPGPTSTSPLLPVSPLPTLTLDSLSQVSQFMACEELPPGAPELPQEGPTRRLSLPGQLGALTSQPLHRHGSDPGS
Chain of CYP3A4 (P08684 whole entry, canonical isoform): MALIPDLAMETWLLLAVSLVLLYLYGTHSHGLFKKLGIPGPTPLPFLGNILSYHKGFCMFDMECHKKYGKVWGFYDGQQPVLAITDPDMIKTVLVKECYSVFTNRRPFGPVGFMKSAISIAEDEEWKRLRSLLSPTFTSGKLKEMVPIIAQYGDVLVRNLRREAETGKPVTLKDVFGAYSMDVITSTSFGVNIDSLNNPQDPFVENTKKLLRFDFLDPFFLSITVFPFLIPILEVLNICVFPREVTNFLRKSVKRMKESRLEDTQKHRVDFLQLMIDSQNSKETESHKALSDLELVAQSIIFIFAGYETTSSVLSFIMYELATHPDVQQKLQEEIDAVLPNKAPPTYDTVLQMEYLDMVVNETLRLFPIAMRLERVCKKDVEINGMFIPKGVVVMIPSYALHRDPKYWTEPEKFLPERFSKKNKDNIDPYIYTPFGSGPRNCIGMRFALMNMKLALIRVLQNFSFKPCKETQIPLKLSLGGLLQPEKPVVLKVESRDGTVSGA
Chain of Voltage-dependent T-type calcium channel subunit alpha-1H (O95180 whole entry): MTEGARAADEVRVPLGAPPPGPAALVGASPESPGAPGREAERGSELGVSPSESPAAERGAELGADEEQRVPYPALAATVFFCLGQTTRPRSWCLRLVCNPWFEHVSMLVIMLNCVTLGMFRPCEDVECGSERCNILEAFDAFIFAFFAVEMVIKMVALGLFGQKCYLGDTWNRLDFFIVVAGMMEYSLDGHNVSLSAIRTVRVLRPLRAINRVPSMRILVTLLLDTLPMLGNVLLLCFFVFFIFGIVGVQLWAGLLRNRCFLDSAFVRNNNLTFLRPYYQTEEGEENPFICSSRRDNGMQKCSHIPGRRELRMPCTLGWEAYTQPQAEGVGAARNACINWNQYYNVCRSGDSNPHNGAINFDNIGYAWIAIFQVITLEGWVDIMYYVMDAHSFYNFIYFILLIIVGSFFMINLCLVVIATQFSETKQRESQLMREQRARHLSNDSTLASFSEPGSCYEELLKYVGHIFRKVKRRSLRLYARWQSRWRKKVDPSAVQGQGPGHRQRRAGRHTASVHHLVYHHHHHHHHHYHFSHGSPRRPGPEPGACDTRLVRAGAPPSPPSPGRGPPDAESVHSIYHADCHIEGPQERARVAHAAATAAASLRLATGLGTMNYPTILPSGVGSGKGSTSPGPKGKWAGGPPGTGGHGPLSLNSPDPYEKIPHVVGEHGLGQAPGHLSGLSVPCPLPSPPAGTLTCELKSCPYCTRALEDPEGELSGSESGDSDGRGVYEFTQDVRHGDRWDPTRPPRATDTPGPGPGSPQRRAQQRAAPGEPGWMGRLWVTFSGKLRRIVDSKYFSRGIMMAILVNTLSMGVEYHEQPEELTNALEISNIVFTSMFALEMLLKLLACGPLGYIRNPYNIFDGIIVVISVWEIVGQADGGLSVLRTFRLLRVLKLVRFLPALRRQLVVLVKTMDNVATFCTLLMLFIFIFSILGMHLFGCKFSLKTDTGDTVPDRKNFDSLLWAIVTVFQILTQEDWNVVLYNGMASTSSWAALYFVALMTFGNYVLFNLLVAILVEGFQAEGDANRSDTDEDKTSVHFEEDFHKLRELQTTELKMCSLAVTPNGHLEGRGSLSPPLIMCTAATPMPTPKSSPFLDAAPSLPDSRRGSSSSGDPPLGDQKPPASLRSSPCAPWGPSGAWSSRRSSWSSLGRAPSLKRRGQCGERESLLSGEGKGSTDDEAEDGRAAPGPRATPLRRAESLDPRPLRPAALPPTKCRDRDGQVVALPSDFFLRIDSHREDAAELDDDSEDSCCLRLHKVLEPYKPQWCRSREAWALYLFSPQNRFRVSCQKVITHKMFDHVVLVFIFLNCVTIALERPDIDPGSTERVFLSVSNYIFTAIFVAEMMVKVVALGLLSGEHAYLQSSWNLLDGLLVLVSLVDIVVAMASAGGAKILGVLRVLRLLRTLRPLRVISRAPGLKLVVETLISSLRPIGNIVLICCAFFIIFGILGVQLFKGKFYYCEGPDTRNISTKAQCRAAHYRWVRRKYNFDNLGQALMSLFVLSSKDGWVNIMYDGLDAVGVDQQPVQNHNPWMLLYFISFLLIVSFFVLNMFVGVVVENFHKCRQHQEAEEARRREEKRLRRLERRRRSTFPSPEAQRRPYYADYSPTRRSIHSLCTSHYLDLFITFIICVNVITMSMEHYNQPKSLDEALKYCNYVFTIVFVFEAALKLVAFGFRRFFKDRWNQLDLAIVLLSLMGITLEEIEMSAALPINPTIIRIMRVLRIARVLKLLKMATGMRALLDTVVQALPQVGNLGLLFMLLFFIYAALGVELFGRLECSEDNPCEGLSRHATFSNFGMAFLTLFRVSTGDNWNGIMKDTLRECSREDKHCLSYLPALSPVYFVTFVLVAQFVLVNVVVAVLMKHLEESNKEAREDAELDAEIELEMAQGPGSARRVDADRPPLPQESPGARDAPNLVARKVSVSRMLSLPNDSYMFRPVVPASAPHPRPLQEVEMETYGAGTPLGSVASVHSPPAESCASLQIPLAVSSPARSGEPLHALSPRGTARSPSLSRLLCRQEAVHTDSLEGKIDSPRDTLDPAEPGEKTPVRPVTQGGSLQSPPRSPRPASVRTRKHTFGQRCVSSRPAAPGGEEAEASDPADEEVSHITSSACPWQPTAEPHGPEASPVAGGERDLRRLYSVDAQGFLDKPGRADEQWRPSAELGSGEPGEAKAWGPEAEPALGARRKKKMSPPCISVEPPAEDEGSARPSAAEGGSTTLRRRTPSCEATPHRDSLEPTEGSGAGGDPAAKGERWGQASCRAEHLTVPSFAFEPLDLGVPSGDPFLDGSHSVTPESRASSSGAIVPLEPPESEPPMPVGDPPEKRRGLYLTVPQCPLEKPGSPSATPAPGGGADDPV

On to `CC(C)Cc1cc(CNS(=O)(=O)c2cccc(F)c2)nn1-c1ccccc1`, for which the results for the IC50 in [1], in series [2] and in series [3] were 3.2 µM, 2080 nM and 14.5 µM, respectively. This compound also gave an inhibition in the series listed under Homo sapiens of 55.6%. Moreover, the activity at 0.25 h, 10 µM at CYP3A4 is 80.1%. The MPE is recorded as 1.63% in the series on Rattus norvegicus [4]; 202.07% in the series with Rattus norvegicus [5]; 52.13% in the series with Rattus norvegicus [13]; 80.82% with Rattus norvegicus [14]; 91.75% with Rattus norvegicus [15]. In [6], the AUC(0-t) is 164 ng·h/mL. Besides, in series [7], the half-life was 55.7 min. Besides, the MRT in [8] was 58 min. In addition, the Kp at 2 h in series [9] was found to be 0.19. The Vd in [10] was found to be 4.95 L/kg. In addition, the concentration at 2 h in series [11] amounted to 366 ng/mL. Moreover, the dose excreted in series [12] was 0%.
